Calls of active or inactive are those of the source. The calls are words filed in the database; no cut-off is given here.
How the values were obtained:
[1] = Tmax in Sprague-Dawley rat at 10 mg/kg, po; type: ADME, organism-based; conditions: in vivo
How it was run: (§1)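 Sprague-Dawley rats were dosed either intravenously at 1 mg/kg or by oral gavage at 10 mg/kg. Plasma PK parameters were AUC(0-t), AUC(0-∞), MRT(0-t), T1/2, Tmax, Vz, CLz, Cmax and F%. Values are the mean ± SD of three independent animals.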

[2] = system: MOLM-14; experiment: Inhibition of ERK phosphorylation at Thr202/Tyr204 residues in human MOLM-14 cells harboring FLT3-ITD mutant incubated for 4 hrs by Western blot analysis; type: cell-based; conditions: dose 0.01-3 µM
How it was run: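 Cells were exposed to the compound at a series of concentrations for 4 h, and whole-cell lysates were analysed by Western blot. MV4-11 cells were grown in IMDM with 10% FBS. MOLM13 and MOLM14 cells were grown in RPMI 1640 with 10% FBS. All cultures were kept at 37 °C with 5% CO2.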

[3] = Cytotoxicity against CHL cells assessed as inhibition of cell growth; type: toxicity, cell-based, Cricetulus griseus; conditions: chinese hamster
[4] = Half life in Sprague-Dawley rat at 10 mg/kg, po; type: ADME, organism-based; conditions: in vivo; how it was run: as §1
[5] = system: MV4-11; experiment: Antiproliferative activity against human MV4-11 cells transfected with FLT3-ITD mutant assessed as cell growth inhibition incubated for 72 hrs by CCK-8 assay; type: functional
How it was run: (§2)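 Cells kept at 37 °C, 5% CO2. MV4-11 grown in IMDM with 10% FBS. MOLM13, MOLM14, U937 and HL-60 grown in RPMI 1640 with 10% FBS. OCI-AML-2 grown in α-MEM with 20% FBS. Seeded at 1500-3000 cells/well and exposed to a concentration series for 72 h. Viability read by CCK8 absorbance at 450 nm.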

[6] = Cytotoxicity against CHO cells assessed as inhibition of cell growth; type: toxicity, cell-based, Cricetulus griseus; conditions: chinese hamster
[7] = system: HL-60; experiment: Antiproliferative activity against human HL-60 cells transfected with wild type FLT3 assessed as cell growth inhibition incubated for 72 hrs by CCK-8 assay; type: functional; how it was run: as §2
[8] = system: BaF3; experiment: Antiproliferative activity against mouse BaF3 cells transfected with TEL fused FLT3 Y842H mutant assessed as cell growth inhibition incubated for 72 hrs by CCK-8 assay; type: functional
How it was run: (§3)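 Kinase-transformed isogenic BaF3 lines grown in RPMI 1640 with 10% FBS, 2% L-glutamine and pen/strep at 37 °C, 5% CO2. Seeded at 1500-3000 cells/well and treated with a compound concentration series for 72 h. Viability read by CCK8 absorbance at 450 nm.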

[9] = system: MOLM-13; experiment: Induction of cell cycle arrest in human MOLM-13 cells harboring FLT3-ITD mutant assessed as accumulation of cells at G0/G1 phase at 0.1 uM incubated for 12 hrs by RNase/PI staining based flow cytometry analysis; type: functional
[10] = system: MV4-11; experiment: Antitumor activity against human MV4-11 cells xenografted in nu/nu mouse assessed as inhibition of tumor growth at 100 mg/kg/day, po administered via gavage for 28 days relative to control; type: functional; conditions: MV4-11, 672 h, time 28 day, read-out: TGI
How it was run: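 MV4-11 cells implanted in mice. Once tumours reached a mean of about 200 mm3, mice were dosed orally once daily for 28 days with vehicle or 25, 50 or 100 mg/kg/day. Tumour size and body weight tracked relative to starting values; final tumour weight also recorded.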

[11] = Clearance in Sprague-Dawley rat at 10 mg/kg, po; type: ADME, organism-based; conditions: in vivo, read-out: CL(app) (converted)
How it was run: (§4)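 Sprague-Dawley rats dosed IV at 1 mg/kg or by oral gavage at 10 mg/kg. Parameters from plasma exposure: AUC(0-t), AUC(0-∞), MRT, T1/2, Tmax, Vz, CLz, Cmax. Values are mean ± SD from three animals.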

[12] = system: MOLM-13; experiment: Antiproliferative activity against human MOLM-13 cells transfected with FLT3-ITD mutant assessed as cell growth inhibition incubated for 72 hrs by CCK-8 assay; type: functional; how it was run: as §2
[13] = Oral bioavailability in Sprague-Dawley rat at 10 mg/kg; type: ADME, organism-based; conditions: in vivo; how it was run: as §1
[14] = system: OCI-AML2; experiment: cells; type: functional; conditions: Homo sapiens, time 72 hrs
[15] = target: Platelet-derived growth factor receptor beta (Homo sapiens, UniProt P09619); experiment: Inhibition of PDGFRbeta (unknown origin) preincubated for 60 mins followed by ATP addition and measured after 1 hr by ADP-Glo assay
How it was run: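 ADP-Glo luminescence assay. Kinase was preincubated with compound for 60 min at room temperature, then ATP/substrate was added and the reaction ran 1 h at 37 °C. ADP-Glo reagent was added for 40 min, then detection reagent for 30 min, and luminescence was read. Enzyme and ATP per target: KIT 20 ng/µL, 50 µM ATP; PDGFRα 2.5 ng/µL, 25 µM ATP; PDGFRβ 1.25 ng/µL, 25 µM ATP. IC50 was taken from the dose-response fit.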

[16] = Clearance in Sprague-Dawley rat at 1 mg/kg, iv; type: ADME, organism-based; conditions: in vivo, read-out: CL(app) (converted); how it was run: as §4
[17] = system: MOLM-13; experiment: Induction of apoptosis in human MOLM-13 cells harboring FLT3-ITD mutant assessed as increase in cleaved PARP level incubated for 24 hrs by Western blot analysis; type: functional, cell-based; conditions: dose 0.1-3 µM
[18] = AUC (0 to infinity) in Sprague-Dawley rat at 10 mg/kg, po; type: ADME, organism-based; set-up: dose 10 mg/kg, route po; conditions: in vivo; how it was run: as §4
[19] = system: BaF3; experiment: Antiproliferative activity against mouse BaF3 cells transfected with TEL fused PDGFRalpha assessed as cell growth inhibition incubated for 72 hrs by CCK-8 assay; type: functional; how it was run: as §3
[20] = Cmax in Sprague-Dawley rat at 10 mg/kg, po; type: ADME, organism-based; set-up: dose 10 mg/kg, route po; conditions: in vivo; how it was run: as §4
[21] = system: MV4-11; experiment: Antitumor activity against human MV4-11 cells xenografted in nu/nu mouse assessed as increase in tumor cell apoptosis administered orally via gavage for 28 days by tunel staining based immunohistochemical analysis; type: functional; conditions: dose 25-100 mg/kg/day, route po, time 28.0 day
How it was run: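 Tumours taken from MV4-11 xenograft mice after 28 days of daily oral dosing. Tissue stained with HE, Ki-67 (proliferation) and TUNEL (apoptosis), and treated groups compared with the vehicle group.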

[22] = target: T1, Macrophage colony-stimulating factor 1 receptor (Homo sapiens, UniProt P07333); experiment: Inhibition of CSF1R (unknown origin) preincubated for 60 mins followed by ATP addition and measured after 1 hr by ADP-Glo assay
[23] = target: Mast/stem cell growth factor receptor Kit (Homo sapiens, UniProt P10721); experiment: Inhibition of KIT (unknown origin) assessed as residual activity at 1 uM preincubated for 60 mins followed by ATP addition and measured after 1 hr by ADP-Glo assay relative to control; conditions: time 2.0 hrs
[24] = target: T1, Macrophage colony-stimulating factor 1 receptor; experiment: Inhibition of CSF1R (unknown origin) assessed as residual activity at 1 uM preincubated for 60 mins followed by ATP addition and measured after 1 hr by ADP-Glo assay relative to control; conditions: time 2.0 hrs
[25] = system: BaF3; experiment: Antiproliferative activity against mouse BaF3 cells transfected with TEL fused FLT3 K663Q mutant assessed as cell growth inhibition incubated for 72 hrs by CCK-8 assay; type: functional; how it was run: as §3

T1 sequence (P07333 whole entry): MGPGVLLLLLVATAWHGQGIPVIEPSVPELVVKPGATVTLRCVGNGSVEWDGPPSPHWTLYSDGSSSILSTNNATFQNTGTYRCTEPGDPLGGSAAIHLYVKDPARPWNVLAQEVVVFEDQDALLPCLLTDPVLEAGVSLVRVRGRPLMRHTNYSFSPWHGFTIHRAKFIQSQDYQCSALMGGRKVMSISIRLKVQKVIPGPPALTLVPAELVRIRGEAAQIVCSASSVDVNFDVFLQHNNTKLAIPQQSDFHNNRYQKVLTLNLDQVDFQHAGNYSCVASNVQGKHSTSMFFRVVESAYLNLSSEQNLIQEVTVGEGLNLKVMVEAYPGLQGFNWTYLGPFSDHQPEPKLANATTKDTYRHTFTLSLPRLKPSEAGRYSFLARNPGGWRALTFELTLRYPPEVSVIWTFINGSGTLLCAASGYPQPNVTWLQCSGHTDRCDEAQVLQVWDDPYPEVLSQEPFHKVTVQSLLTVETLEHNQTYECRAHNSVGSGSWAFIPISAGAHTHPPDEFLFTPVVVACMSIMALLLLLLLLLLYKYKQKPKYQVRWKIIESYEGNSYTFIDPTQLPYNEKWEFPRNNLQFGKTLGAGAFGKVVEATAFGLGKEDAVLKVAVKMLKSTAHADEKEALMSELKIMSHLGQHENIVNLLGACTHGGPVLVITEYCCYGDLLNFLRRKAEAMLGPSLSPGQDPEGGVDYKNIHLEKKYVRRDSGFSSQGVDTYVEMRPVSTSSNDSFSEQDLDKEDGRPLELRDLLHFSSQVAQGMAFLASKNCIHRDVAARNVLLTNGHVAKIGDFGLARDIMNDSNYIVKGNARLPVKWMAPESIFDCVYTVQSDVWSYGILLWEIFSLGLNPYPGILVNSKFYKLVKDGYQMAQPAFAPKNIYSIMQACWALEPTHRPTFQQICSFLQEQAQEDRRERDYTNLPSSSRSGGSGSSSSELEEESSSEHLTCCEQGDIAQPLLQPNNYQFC
Chain of Mast/stem cell growth factor receptor Kit (P10721 whole entry): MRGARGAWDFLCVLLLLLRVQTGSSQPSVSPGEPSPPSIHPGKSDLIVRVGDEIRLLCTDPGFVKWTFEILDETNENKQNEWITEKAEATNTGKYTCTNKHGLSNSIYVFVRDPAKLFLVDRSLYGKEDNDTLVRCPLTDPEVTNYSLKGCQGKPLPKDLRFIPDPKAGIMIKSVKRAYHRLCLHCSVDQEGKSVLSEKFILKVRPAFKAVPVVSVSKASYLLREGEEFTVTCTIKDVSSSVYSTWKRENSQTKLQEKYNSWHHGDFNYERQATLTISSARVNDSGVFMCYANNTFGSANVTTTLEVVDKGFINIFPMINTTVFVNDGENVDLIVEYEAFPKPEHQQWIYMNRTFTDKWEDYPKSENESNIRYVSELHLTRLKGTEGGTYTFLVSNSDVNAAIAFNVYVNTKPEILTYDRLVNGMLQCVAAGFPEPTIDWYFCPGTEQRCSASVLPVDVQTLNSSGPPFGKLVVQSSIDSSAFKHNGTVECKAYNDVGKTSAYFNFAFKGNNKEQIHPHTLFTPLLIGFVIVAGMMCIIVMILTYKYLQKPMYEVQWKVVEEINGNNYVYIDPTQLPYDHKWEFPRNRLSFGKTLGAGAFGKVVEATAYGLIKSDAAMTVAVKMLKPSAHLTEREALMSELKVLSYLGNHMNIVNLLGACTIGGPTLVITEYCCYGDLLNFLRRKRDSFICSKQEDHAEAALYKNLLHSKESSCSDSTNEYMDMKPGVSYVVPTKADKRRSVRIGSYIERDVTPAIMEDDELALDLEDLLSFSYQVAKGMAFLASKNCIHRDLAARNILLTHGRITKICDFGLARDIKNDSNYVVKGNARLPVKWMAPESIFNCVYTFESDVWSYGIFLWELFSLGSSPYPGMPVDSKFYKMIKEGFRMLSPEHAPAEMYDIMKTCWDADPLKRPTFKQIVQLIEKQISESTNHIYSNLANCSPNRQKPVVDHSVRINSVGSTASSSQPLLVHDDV
Chain of Platelet-derived growth factor receptor beta (P09619 whole entry): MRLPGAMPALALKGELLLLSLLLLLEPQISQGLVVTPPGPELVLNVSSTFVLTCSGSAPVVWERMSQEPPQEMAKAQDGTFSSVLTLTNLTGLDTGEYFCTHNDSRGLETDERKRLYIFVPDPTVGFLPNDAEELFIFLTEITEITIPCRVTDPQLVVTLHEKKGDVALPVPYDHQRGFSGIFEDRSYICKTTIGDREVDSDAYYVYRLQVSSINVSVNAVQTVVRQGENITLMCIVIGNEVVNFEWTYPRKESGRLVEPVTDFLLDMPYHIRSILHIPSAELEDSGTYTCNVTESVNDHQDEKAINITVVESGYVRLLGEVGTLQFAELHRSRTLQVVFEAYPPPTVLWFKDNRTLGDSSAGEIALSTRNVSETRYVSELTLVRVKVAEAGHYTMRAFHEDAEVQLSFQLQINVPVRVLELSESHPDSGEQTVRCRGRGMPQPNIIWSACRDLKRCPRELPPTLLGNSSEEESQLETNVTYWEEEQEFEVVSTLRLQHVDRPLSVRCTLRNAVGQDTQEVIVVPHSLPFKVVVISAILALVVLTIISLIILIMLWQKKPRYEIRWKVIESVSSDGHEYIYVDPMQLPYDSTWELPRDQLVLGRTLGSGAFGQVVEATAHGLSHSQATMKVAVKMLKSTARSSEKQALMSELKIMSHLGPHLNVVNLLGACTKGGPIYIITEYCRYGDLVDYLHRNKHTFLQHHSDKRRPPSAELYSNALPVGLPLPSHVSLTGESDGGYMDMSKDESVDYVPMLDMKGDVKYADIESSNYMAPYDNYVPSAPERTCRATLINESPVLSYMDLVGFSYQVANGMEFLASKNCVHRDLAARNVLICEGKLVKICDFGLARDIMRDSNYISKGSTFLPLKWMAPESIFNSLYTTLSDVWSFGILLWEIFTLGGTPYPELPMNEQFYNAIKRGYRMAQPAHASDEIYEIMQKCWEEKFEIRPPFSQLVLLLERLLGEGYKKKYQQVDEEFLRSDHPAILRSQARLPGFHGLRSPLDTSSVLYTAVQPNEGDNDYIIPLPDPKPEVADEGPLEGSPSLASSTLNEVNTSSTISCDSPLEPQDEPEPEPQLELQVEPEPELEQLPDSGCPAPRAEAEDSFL

Tmax [1]: 2 h | half-life [4]: 2.8 h | GI50 [5]: 284 nM | GI50 [7]: > 10000 nM | GI50 [8]: 7500 nM | CL/F [11]: 6.67 mL/min/kg | GI50 [12]: 466 nM | F [13]: 171% | GI50 [14]: > 10000 nM | IC50 [15]: 207 nM | clearance [16]: 11.7 mL/min/kg | AUC(0-inf) [18]: 28000 ng·h/mL | GI50 [19]: 7 nM | Cmax [20]: 3630 ng/mL | IC50 [22]: 212 nM | Activity [23]: 0.05% | Activity [24]: 2.4% | GI50 [25]: 9400 nM
SMILES: CC(=O)Nc1cc(Oc2ccc(NC(=O)Cc3ccccc3C(F)(F)F)cc2)ncn1
inhibition [2]: Dose-Dependent Effect | GI50 [3]: > 10000 nM | GI50 [6]: > 10000 nM | Activity [9]: Active | inhibition in vivo at 100 mg/kg/day [10]: 80% | Activity [17]: Dose-Dependent Effect | Activity [21]: Dose-Dependent Effect

From ChEMBL document CHEMBL5260841, “Discovery of N-(4-(6-Acetamidopyrimidin-4-yloxy)phenyl)-2-(2-(trifluoromethyl)phenyl)acetamide (CHMFL-FLT3-335) as a Potent FMS-like Tyrosine Kinase 3 Internal Tandem Duplication (FLT3-ITD) Mutant Selective Inhibitor for Acute Myeloid Leukemia” (J Med Chem, 2019)
